Tested on: TAR RNA
Assay: Direct binding of ligands to TAR by ESI-MS under nondenaturing conditions
Design: species or system HIV-1
Conditions: 1 μM TAR, 10 μM ligand (1:10), 150 mM ammonium acetate
Procedure, shortened: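 Nondenaturing ESI-MS of HIV-1 TAR RNA (1 μM) mixed with test compound (10 μM, 1:10 molar ratio) in 150 mM ammonium acetate. Species assigned from monoisotopic masses. Free and bound RNA were quantified from relative abundances, expressed as percentages and compared to assess binding.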

| Structure (SMILES) | binding stoichiometry of TAR complexes (ligand:TAR) |
| --- | --- |
| CC(NC(=O)C(N)CCCN)C(=O)Nc1ccc2c(c1)C(=O)c1ccc(NC(=O)C(C)NC(=O)C(N)CCCN)cc1C2=O.O=C(O)C(F)(F)F.O=C(O)C(F)(F)F.O=C(O)C(F)(F)F.O=C(O)C(F)(F)F [D-4g, N,N ′-(1,1′-(9,10-Dioxo-9,10-dihydroanthracene-2,6-diyl)-bis(azanediyl)bis(1-oxo-propane-2,1-diyl))bis(2,5-diaminopentanamide)-tetra-trifluoroacetate] | up to 3 equiv of ligand |
| C[C@H](NC(=O)C(N)CCCCN)C(=O)Nc1ccc2c(c1)C(=O)c1ccc(NC(=O)[C@H](C)NC(=O)C(N)CCCCN)cc1C2=O.O=C(O)C(F)(F)F.O=C(O)C(F)(F)F.O=C(O)C(F)(F)F.O=C(O)C(F)(F)F (stereo partly drawn) [D-4h, N,N′-(2S,2′S)-1,1′-(9,10-Dioxo-9,10-dihydro-anthracene-2,6-diyl)bis(azanediyl)-bis(1-oxopropane-2,1-diyl)bis(2,6-diaminohexanamide)-tetra-trifluoroacetate] | up to 4 equiv of ligand |

Source: article PMC7175782 (Bioconjugate chemistry, 2018)
